Experimental data as given in the RNAGym collection of RNA variant scans (doi:10.1126/science.aae0568).
Variants at the floor of the assay were thinned out.

B1: tRNA (parent)
chain: GUUCCGUUGGCGUAAUGGUAACGCGUCUCCCUCCUAAGGAGAAGACUGCGGGUUCGAGUCCCGUACGGAACG

Variants of: B1
Assay: yeast fitness relative to wild type (ratio to wild type); higher = fitter; tRNA-Arg(CCU), competitive growth, 37 C, YPD
Procedure, shortened: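 Variants of the tRNA-Arg(CCU) gene were chemically synthesised with a 3% per-site mutation rate across 69 sites and placed at the native genomic locus in Saccharomyces cerevisiae. Six parallel replicates of the pooled strains were competed in YPD at 37°C for 24 hours, and gene amplicons from the start and end populations were read by 100-nucleotide paired-end sequencing. Darwinian fitness relative to wild type was derived from changes in genotype frequencies. Genotypes required ≥ 100 starting reads, and estimates < 0.5 were set to 0.5.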

Going from GUUCCGUUGGCGUAAUGGUAACGCGUCUCCCCCCUAAGGACAAGACUGCAGGUUCGAGUCGCGUACGGAACG [U32C G41C G50A C61G] to GUUCCGUUGGCGUAAUGGUAACGCGUCUCCCCCCUAAGGACAAGACUGCGGGUUCGAUUCCCGUACGGAACG [U32C G41C G58U], the yeast fitness falls from 0.565 to 0.533.

First: GUUCCGUUGGCGUAAUGGUAACGCGUCUCCCCCCUAAGGAGAAAACUGCGGGUUCGAGUCCCGUACGGAACG [U32C G44A]
Second: GUUCCGUUGGCGUAAUGGUAACGCGUCUCCCCCCUAAGGAGAAAACUGCGGGUUCGAGUCCCGUACGGUACG [U32C G44A A69U]
The yeast fitness of the first is lower: 1.03 for the first, 1.05 for the second.

First: GUUCCGUUGGCGUAAUGGUAACGCGUCUCCCCCCUAAGGAGAAAACUGCGGGUUCGAGUCGCGUACGGAACG [U32C G44A C61G]
Second: GUUCCGUUGGCGUAAUGGUAACGCGUCUCCCCCCUAAGGAGAAGACUGCAGGUUCGAGUCCCGUACGGAACG [U32C G50A]
The yeast fitness of the first is lower: ≤ 0.5 for the first, 1.02 for the second.

GUUCCGUUGGCGUAAUGGUAACGCGUCUCCCCCCUAAGGAGAAGACUGCGCGUUCGAGUCUCGUACGGAACG [U32C G51C C61U] and GUUCCGUUGGCGUAAUGGUAACGCGUCUCCCCCCUAAGGAGAAGACUGCGGCUUCGAGUCCCGUACAGCACG [U32C G52C G67A A69C] cannot be ordered by yeast fitness: ≤ 0.5 for the first, ≤ 0.5 for the second.

Going from GUUCCGUUGGCGUAAUGGUAACGCGUCUCCCCCCUAAGGAGAAGACUGCGGGUUCGAGUCCCAUACGGAACG [U32C G63A] to GUUCCGUUGGCGUAAUGGUAACGCGUCUCCCCCCUAAGGAGAAGACUGCGGGUUCGAGUCCCGUACAGAACG [U32C G67A], the yeast fitness rises from 0.832 to 0.855.

Compared with GUUCCGUUGGCGUAAUGGUAACGCGUCUCCCCCCUAAGGAGAAGACUGCGGGUUCGAGUCCCGUACUGAACG [U32C G67U], GUUCCGUUGGCGUAAUGGUAACGCGUCUCCCCCCUAAGGAGAAGACUGCGGGUUCGAGUCCCGUACUGCACG [U32C G67U A69C] is lower in yeast fitness: 0.861 for the first, ≤ 0.5 for the second.

Compared with GUUCCGUUGGCGUAAUGGUAACGCGUCUCCCCCCUAAGGAGAAGACUGCGGGUUCGAGUCCCGUACGCAACG [U32C G68C], GUUCCGUUGGCGUAAUGGUAACGCGUCUCCCCCCUAAGGAGAAGACCGCGGGUUCGAGUCCCGUACGGAACG [U32C U47C] is higher in yeast fitness: 0.808 for the first, 0.974 for the second.

Compared with GUUCCGUUGGCGUAAUGGUAACGCGUCUCCCCCCUAAGGAGAAGACUGCGGGAUCGAGUCCCGUACGGAACG [U32C U53A], GUUCCGUUGGCGUAAUGGUAACGCGUCUCCCCCCUAAGGAGAAGACUGCGGGCUCGAGUCCCGUACGGAACG [U32C U53C] is higher in yeast fitness: 0.691 for the first, 0.766 for the second.

Going from GUUCCGUUGGCGUAAUGGUAACGCGUCUCCCCCCUAAGGAGAAGACUGCGGGUACGAGUCCCGUGCGGAACG [U32C U54A A65G] to GUUCCGUUGGCGUAAUGGUAACGCGUCUCCCCCCUAAGGAGAAGACUGCGGGUGCGAGUCCUGUACGGAACG [U32C U54G C62U], the yeast fitness rises from ≤ 0.5 to 0.565.

Compared with GUUCCGUUGGCGUAAUGGUAACGCGUCUCCCCCCUAAGGAGAAGACUGCGGGUUCGAGGCCCGUACGGAACG [U32C U59G], GUUCCGUUGGCGUAAUGGUAACGCGUCUCCCCCCUAAGGAGAAGACUGCGGGUUCGAGUCCCGCACGGAACG [U32C U64C] is higher in yeast fitness: 0.878 for the first, 0.946 for the second.

Going from GUUCCGUUGGCGUAAUGGUAACGCGUCUCCCCCCUAAGGAGAAGACUGCGGGUUCGAGUCCCGGACGGAACG [U32C U64G] to GUUCCGUUGGCGUAAUGGUAACGCGUCUCCCGCCUUAGGAGAAGGCUGCGGGUUCGAGUCCCGUACGGAACG [U32G A36U A45G], the yeast fitness falls from 0.754 to ≤ 0.5.

First: GUUCCGUUGGCGUAAUGGUAACGCGUCUCCCGCCUACGGAGAAGACUGCGGGUUCGCGUCCCAUACGGAACG [U32G A37C A57C G63A]
Second: GUUCCGUUGGCGUAAUGGUAACGCGUCUCCCGCCUAUGGAGAAGACUGCGGGUUCGAGUCCCGUACGGAACG [U32G A37U]
The yeast fitness of the first is lower: ≤ 0.5 for the first, 0.55 for the second.

GUUCCGUUGGCGUAAUGGUAACGCGUCUCCCGCCUAAGGUGAAGACUGCGGAUUCGUGUCCCGUACGGAACG [U32G A40U G52A A57U] and GUUCCGUUGGCGUAAUGGUAACGCGUCUCCCGCCUAAGGUGAAGACUGCGGAUUCGUGUCCCGUCCGGAACG [U32G A40U G52A A57U A65C] cannot be ordered by yeast fitness: ≤ 0.5 for the first, ≤ 0.5 for the second.

First: GUUCCGUUGGCGUAAUGGUAACGCGUCUCCCGCCUAAGGUGAAGACUGCGGGUUCGAGUCCCGGACGGAACG [U32G A40U U64G]
Second: GUUCCGUUGGCGUAAUGGUAACGCGUCUCCCGCCUAAGGAGGAGACUGCGGGUUCGAGUCCCGUACGGAACG [U32G A42G]
The yeast fitness of the first is lower: 0.543 for the first, 0.56 for the second.

Compared with GUUCCGUUGGCGUAAUGGUAACGCGUCUCCCGCCUAAGGAGACGACUGCGGGUUCGAGUCCCGUACGGAACG [U32G A43C], GUUCCGUUGGCGUAAUGGUAACGCGUCUCCCGCCUAAGGAGAAGCCUGCGGGUUCGAGUCCCGUACGGAACG [U32G A45C] is lower in yeast fitness: 0.694 for the first, 0.692 for the second.

GUUCCGUUGGCGUAAUGGUAACGCGUCUCCCGCCUAAGGAGAAGCCUGCGGGUUCAAGUCCCGUAUGGAACG [U32G A45C G56A C66U] and GUUCCGUUGGCGUAAUGGUAACGCGUCUCCCGCCUAAGGAGAAGCCUGCGGGUUCGAGUCCCGUACGAAACG [U32G A45C G68A] cannot be ordered by yeast fitness: ≤ 0.5 for the first, ≤ 0.5 for the second.

Going from GUUCCGUUGGCGUAAUGGUAACGCGUCUCCCGCCUAAGGAGAAGGCUGCGGGUUCGAGUCCCGUACGGAACG [U32G A45G] to GUUCCGUUGGCGUAAUGGUAACGCGUCUCCCGCCUAAGGAGAAGGCUGUGGGUUCGAGUCCCGUACGGAACG [U32G A45G C49U], the yeast fitness falls from 0.673 to ≤ 0.5.

Compared with GUUCCGUUGGCGUAAUGGUAACGCGUCUCCCGCCUAAGGAGAAGACUGCGGGUUCGAGUCCCGUGCGGAACG [U32G A65G], GUUCCGUUGGCGUAAUGGUAACGCGUCUCCCGCCUAAGGAGAAGACUGCGGGUUCGAGUCCCGUACGGUACG [U32G A69U] is lower in yeast fitness: 0.718 for the first, 0.711 for the second.

Going from GUUCCGUUGGCGUAAUGGUAACGCGUCUCCCGCCUAAGGAGAAGACUGCGGGUUCGAGUCCCGUACGGACCG [U32G A70C] to GUUCCGUUGGCGUAAUGGUAACGCGUCUCCCGCCUAAGGAGAAGACUGCGGGUUCGAGUCCCGUACGGAGCG [U32G A70G], the yeast fitness falls from 0.787 to 0.628.
